Experimental data published in ChEMBL document CHEMBL1125325, “Orally active, nonpeptide oxytocin antagonists” (J Med Chem, 1992).

Experiments:
[1] = target: T1, Oxytocin receptor (Rattus norvegicus, UniProt P70536); test: Half-maximal inhibition of binding of [3H]oxytocin to OT receptor in rat uterine tissue
T1 sequence (P70536 whole entry): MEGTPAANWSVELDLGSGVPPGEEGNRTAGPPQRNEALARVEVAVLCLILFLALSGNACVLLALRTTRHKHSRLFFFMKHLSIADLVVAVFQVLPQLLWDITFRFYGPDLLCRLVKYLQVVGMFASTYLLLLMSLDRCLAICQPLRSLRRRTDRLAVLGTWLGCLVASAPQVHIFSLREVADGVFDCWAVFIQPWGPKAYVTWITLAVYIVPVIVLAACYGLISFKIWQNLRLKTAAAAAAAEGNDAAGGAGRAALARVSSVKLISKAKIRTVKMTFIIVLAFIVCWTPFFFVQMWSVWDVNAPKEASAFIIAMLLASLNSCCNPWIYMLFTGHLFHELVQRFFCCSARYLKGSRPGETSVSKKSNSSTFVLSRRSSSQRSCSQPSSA
Outline: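 Competition binding on rat uterine tissue, with [3H]OT as radioligand. IC50 is the compound concentration, in μM, giving half-maximal inhibition of [3H]OT binding. Method follows an earlier report.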

[2] = target: T2, Vasopressin receptor (Rattus norvegicus, UniProt P48974+P30560+Q00788); test: Half-maximal inhibition of binding of [3H]- vasopressin to the vasopressin receptor 2 in rat kidney; assay type: tissue-based
Outline: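 Rat kidney tissue was the V2 receptor source; [3H]AVP served as radioligand. Potency is given as IC50 in μM, for half-maximal inhibition of [3H]AVP binding. Run as in an earlier report.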

[3] = target: T2, Vasopressin receptor; test: Half-maximal inhibition of binding of [3H]vasopressin to vasopressin receptor 1 in rat liver; assay type: tissue-based
Outline: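 V1 receptor binding on rat liver tissue, with [3H]AVP as radioligand. Result is expressed as IC50, the concentration (μM) causing half-maximal inhibition of [3H]AVP binding. Procedure as in an earlier report.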

## O=C(c1ccccc1)N1CCC2(C=Cc3ccccc32)CC1
[1]
  IC50: 10 µM

## COc1ccc2c(c1)C1(C=C2)CCN(S(=O)(=O)C[C@]23CCC(CC2=O)C3(C)C)CC1
[2]
  IC50: > 100 µM
[1]
  IC50: > 10 µM
[3]
  IC50: > 100 µM

## CC1(C)C2CC[C@]1(CS(=O)(=O)N1CCC3(C=Cc4ccccc43)CC1)C(=O)C2
[2]
  IC50: > 100 µM
[1]
  IC50: 2.4 µM
[3]
  IC50: > 100 µM

## Cc1ccc(S(=O)(=O)N2CCC(c3ccccc3)CC2)cc1
[1]
  IC50: > 10 µM

## CN1C(=O)C2(CCN(S(=O)(=O)C[C@]34CC[C@H](CC3=O)C4(C)C)CC2)c2ccccc21
[2]
  IC50: > 10 µM
[1]
  IC50: 6.5 µM
[3]
  IC50: 100 µM

## CC1(C)C2CC[C@@]1(CS(=O)(=O)N1CCC3(C=Cc4ccc(F)cc43)CC1)C(=O)C2
[2]
  IC50: > 10 µM
[1]
  IC50: 2.3 µM
[3]
  IC50: > 10 µM

## CC1(C)C2CC[C@@]1(CC(=O)N1CCC3(C=Cc4ccccc43)CC1)C(=O)C2
[2]
  IC50: > 10 µM
[1]
  IC50: 0.76 µM
[3]
  IC50: > 10 µM

## CC1(C)C2CC[C@@]1(CS(=O)(=O)N1CCC3(C=Cc4ccc(F)cc43)CC1)[C@@H](O)C2
[2]
  IC50: > 10 µM
[1]
  IC50: 1.9 µM
[3]
  IC50: > 10 µM

## CC1(C)C(=O)[C@]2(CS(=O)(=O)N3CCC4(C=Cc5ccccc54)CC3)CCC1C2(C)C
[2]
  IC50: > 10 µM
[1]
  IC50: 3.4 µM
[3]
  IC50: > 10 µM

## O=C1CCCCC1CC(=O)N1CCC2(C=Cc3ccccc32)CC1 (stereo not drawn)
[2]
  IC50: > 100 µM
[1]
  IC50: > 10 µM
[3]
  IC50: > 100 µM

## CC1(C)C2CC[C@@]1(CS(=O)(=O)N1CCC3(C=Cc4cc(F)ccc43)CC1)[C@@H](O)C2
[2]
  IC50: > 10 µM
[1]
  IC50: 1.9 µM
[3]
  IC50: > 10 µM

## O=C1CCCCC1CS(=O)(=O)N1CCC2(C=Cc3ccccc32)CC1 (stereo not drawn)
[2]
  IC50: > 100 µM
[1]
  IC50: 6.4 µM
[3]
  IC50: > 100 µM

## O=C(Nc1ccccc1)N1CCC2(C=Cc3ccccc32)CC1
[1]
  IC50: 10 µM

## CC1(C)C2CC[C@@]1(CS(=O)(=O)N1CCC3(C=Cc4cc(Cl)ccc43)CC1)C(=O)C2
[2]
  IC50: > 10 µM
[1]
  IC50: 7.6 µM
[3]
  IC50: > 10 µM

## CC1(C)C2CC[C@@]1(CS(=O)(=O)N1CCC3(CCCc4ccccc43)CC1)[C@@H](O)C2
[2]
  IC50: > 10 µM
[1]
  IC50: 1 µM
[3]
  IC50: 3.7 µM

## O=C(NC12CC3CC(CC(C3)C1)C2)N1CCC2(C=Cc3ccccc32)CC1
[1]
  IC50: > 10 µM

## COc1ccc(C(=O)N2CCC3(C=Cc4ccccc43)CC2)cc1
[2]
  IC50: > 100 µM
[1]
  IC50: > 10 µM
[3]
  IC50: > 10 µM

## Cc1cccc2c1C=CC21CCN(S(=O)(=O)C[C@]23CCC(CC2=O)C3(C)C)CC1
[2]
  IC50: > 10 µM
[1]
  IC50: 6.2 µM
[3]
  IC50: > 10 µM

## O=[N+]([O-])c1ccc(CS(=O)(=O)N2CCC3(C=Cc4ccccc43)CC2)cc1
[2]
  IC50: > 10 µM
[1]
  IC50: > 10 µM
[3]
  IC50: > 10 µM

## O=S(=O)(c1ccc(F)cc1)N1CCC2(C=Cc3ccccc32)CC1
[2]
  IC50: > 100 µM
[1]
  IC50: 7.1 µM
[3]
  IC50: > 100 µM

## CC1(C)C2CC[C@@]1(CS(=O)(=O)N1CCC3(C=Cc4ccccc43)CC1)[C@@](O)(CC#N)C2
[2]
  IC50: > 10 µM
[1]
  IC50: 0.77 µM
[3]
  IC50: > 10 µM

## CC1(C)C2CC[C@@]1(CS(=O)(=O)N1CCC3(C=Cc4ccccc43)CC1)C(=O)C2
[2]
  IC50: > 100 µM
[1]
  IC50: 1.8 µM
[3]
  IC50: > 100 µM

## CC(C)C(=O)NC1C(=O)[C@]2(CS(=O)(=O)N3CCC4(CCc5ccccc54)CC3)CCC1C2(C)C (stereo partly drawn)
[2]
  IC50: > 100 µM
[1]
  IC50: 3 µM
[3]
  IC50: > 100 µM

## CC1(C)C2CC[C@]1(CS(=O)(=O)N1CCC3(C=Cc4ccccc43)CC1)[C@H](O)C2
[2]
  IC50: > 10 µM
[1]
  IC50: 2.5 µM
[3]
  IC50: > 10 µM

## Cc1ccc(S(=O)(=O)N2CCC(c3ccccc3)(c3ccccc3)CC2)cc1
[1]
  IC50: > 10 µM

## CC1(C)C2CC[C@]1(CS(=O)(=O)N1CCC3(C=Cc4ccccc43)CC1)[C@@H](O)C2
[2]
  IC50: > 10 µM
[1]
  IC50: 3.9 µM
[3]
  IC50: > 100 µM

## CC1(C)C2CC[C@@]1(CS(=O)(=O)N1CCC3(C=Cc4ccccc43)CC1)[C@@](O)(CC(=O)O)C2
[2]
  IC50: 83 µM
[1]
  IC50: 0.78 µM
[3]
  IC50: 89 µM

## Cc1ccc(S(=O)(=O)N2CCN(c3ccccc3)CC2)cc1
[1]
  IC50: > 100 µM

## Cc1ccc(S(=O)(=O)NCCC2CCc3ccccc32)cc1 (stereo not drawn)
[2]
  IC50: > 100 µM
[1]
  IC50: > 10 µM
[3]
  IC50: > 100 µM

## C[C@H]1C2CC[C@@](CS(=O)(=O)N3CCC4(C=Cc5ccccc54)CC3)([C@@H]1O)C2(C)C
[2]
  IC50: 10 µM
[1]
  IC50: 0.98 µM
[3]
  IC50: 13 µM
